Laboratory results taken from ChEMBL document CHEMBL1146760, “3,4-Dihydronaphthalen-1(2H)-ones: novel ligands for the benzodiazepine site of alpha5-containing GABAA receptors” (Bioorg Med Chem Lett, 2004).
pKi: −log10 of the molar value.

How the values were obtained:
[1] = biological target: T1, GABA-A receptor; alpha-5/beta-3/gamma-2 (Homo sapiens, UniProt P18507+P28472+P31644); assay: Inhibition of [3H]-Ro- 15-1788 binding to human GABA-A receptor alpha-5-beta-3-gamma-2 subunits; type: protein-complex assay
T1 sequence (P18507 whole entry): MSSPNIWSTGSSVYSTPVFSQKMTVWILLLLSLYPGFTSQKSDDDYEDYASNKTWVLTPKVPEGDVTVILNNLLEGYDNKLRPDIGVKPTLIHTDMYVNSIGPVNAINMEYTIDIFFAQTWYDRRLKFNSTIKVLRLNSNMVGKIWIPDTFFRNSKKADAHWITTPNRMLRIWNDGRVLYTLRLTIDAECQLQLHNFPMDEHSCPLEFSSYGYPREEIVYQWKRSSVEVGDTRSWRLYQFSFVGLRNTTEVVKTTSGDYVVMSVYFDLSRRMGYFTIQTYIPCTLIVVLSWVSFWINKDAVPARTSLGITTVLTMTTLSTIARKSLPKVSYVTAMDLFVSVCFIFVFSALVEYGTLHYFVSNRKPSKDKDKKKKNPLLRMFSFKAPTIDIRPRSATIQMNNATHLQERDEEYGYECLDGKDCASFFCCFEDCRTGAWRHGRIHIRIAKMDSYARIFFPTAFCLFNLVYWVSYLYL
T1 sequence (P28472 whole entry): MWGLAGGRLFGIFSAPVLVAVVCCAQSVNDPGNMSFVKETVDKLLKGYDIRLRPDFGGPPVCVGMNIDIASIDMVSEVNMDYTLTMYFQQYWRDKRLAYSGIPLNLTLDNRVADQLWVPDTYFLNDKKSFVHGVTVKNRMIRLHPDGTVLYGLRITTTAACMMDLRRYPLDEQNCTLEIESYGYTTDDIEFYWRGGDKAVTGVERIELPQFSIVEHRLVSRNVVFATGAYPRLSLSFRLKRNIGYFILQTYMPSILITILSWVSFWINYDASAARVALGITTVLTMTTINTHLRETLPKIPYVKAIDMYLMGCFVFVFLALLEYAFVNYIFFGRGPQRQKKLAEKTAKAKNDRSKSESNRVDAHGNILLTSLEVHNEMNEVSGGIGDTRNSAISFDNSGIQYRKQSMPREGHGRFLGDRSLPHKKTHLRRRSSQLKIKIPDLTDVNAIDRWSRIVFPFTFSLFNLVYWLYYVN
T1 sequence (P31644 whole entry): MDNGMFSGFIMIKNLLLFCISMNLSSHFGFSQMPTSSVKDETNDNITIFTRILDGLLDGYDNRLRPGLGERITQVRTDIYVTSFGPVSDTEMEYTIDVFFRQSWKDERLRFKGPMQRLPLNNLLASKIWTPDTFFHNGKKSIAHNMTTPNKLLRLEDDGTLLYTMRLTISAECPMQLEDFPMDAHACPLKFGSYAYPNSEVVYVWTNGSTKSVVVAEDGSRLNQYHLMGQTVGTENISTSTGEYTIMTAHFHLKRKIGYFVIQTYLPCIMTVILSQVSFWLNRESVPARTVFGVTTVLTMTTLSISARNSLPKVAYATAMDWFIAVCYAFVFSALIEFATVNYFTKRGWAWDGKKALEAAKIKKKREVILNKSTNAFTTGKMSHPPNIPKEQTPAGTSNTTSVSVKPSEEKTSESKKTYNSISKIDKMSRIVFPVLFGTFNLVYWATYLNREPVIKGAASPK
Outline: (§1)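 Displacement of [3H]Ro 15-1788 from recombinant human GABAA receptor subtypes; Ki reported as mean ± SEM of at least three independent determinations, or mean of two determinations with both individual values shown.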

[2] = biological target: T2, GABA-A receptor; alpha-1/beta-3/gamma-2 (Homo sapiens, UniProt P14867+P18507+P28472); assay: Inhibition of [3H]-Ro- 15-1788 binding to recombinant human gamma-aminobutyric-acid A receptor alpha-1-beta-3-gamma-2; type: protein-complex assay; outline: as §1
T2 sequence (P14867 whole entry): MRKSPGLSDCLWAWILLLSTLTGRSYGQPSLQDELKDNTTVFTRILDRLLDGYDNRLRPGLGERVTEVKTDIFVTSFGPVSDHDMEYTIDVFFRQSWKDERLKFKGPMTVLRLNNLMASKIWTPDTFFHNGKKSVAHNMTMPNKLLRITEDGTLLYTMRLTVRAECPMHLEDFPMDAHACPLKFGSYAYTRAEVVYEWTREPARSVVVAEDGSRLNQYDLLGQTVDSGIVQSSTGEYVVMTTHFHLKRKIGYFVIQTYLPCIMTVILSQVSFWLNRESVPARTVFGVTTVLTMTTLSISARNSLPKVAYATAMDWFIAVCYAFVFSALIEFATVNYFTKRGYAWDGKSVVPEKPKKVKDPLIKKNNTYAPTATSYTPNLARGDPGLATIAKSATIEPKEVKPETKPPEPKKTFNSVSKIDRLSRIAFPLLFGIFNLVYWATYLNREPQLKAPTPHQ
T2 sequence (P18507 whole entry): T1 sequence (P18507 whole entry)
T2 sequence (P28472 whole entry): T1 sequence (P28472 whole entry)

[3] = biological target: T3, GABA-A receptor; alpha-2/beta-3/gamma-2 (Homo sapiens, UniProt P18507+P28472+P47869); assay: Inhibition of [3H]-Ro- 15-1788 binding to recombinant human gamma-aminobutyric-acid A receptor alpha-2-beta-3-gamma-2; type: protein-complex assay; outline: as §1
T3 sequence (P18507 whole entry): T1 sequence (P18507 whole entry)
T3 sequence (P28472 whole entry): T1 sequence (P28472 whole entry)
T3 sequence (P47869 whole entry): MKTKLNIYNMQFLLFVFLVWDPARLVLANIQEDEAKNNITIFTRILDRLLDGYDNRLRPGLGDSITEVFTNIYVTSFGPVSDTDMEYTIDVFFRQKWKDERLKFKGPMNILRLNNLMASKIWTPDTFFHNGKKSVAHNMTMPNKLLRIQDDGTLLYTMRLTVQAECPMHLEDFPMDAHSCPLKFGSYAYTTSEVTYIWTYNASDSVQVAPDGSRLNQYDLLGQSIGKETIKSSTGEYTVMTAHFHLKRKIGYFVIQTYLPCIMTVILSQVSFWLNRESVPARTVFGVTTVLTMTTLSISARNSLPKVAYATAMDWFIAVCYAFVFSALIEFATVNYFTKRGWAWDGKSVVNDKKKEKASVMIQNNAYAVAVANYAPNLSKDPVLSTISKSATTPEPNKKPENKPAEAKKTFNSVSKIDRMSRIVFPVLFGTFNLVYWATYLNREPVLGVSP

[4] = biological target: T4, Gamma-aminobutyric acid receptor subunit alpha-5 (Homo sapiens) (UniProt P31644); assay: Selectivity for GABA-A receptor alpha-5 subunit over alpha1,2,3 (range 10-13)
T4 sequence (whole entry): T1 sequence (P31644 whole entry)

[5] = biological target: T5, GABA-A receptor; alpha-3/beta-3/gamma-2 (Homo sapiens, UniProt P18507+P28472+P34903); assay: Inhibition of [3H]-Ro- 15-1788 binding to recombinant human gamma-aminobutyric-acid A receptor alpha-3-beta-3-gamma-2; type: protein-complex assay; outline: as §1
T5 sequence (P18507 whole entry): T1 sequence (P18507 whole entry)
T5 sequence (P28472 whole entry): T1 sequence (P28472 whole entry)
T5 sequence (P34903 whole entry): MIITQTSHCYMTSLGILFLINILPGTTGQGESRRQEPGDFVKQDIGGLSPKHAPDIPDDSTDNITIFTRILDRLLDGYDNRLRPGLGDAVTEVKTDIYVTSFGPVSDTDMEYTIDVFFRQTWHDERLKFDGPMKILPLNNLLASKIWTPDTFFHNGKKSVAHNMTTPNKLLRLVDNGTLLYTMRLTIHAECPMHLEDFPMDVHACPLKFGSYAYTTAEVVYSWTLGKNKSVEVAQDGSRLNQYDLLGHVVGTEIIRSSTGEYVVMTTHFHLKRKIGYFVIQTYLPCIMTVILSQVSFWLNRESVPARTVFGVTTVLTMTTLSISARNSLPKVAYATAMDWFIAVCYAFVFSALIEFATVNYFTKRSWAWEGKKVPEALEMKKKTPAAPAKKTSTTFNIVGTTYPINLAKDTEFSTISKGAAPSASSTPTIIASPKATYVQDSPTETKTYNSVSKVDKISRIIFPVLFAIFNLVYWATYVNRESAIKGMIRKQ

[6] = biological target: T6, GABA-A receptor; alpha-5/beta-3/gamma-2 (Homo sapiens) (UniProt P18507+P28472+P31644); assay: Percentage modulation of submaximal (EC20) response to GABA-A receptor alpha-5-beta-3-gamma-2 subunits expressed in mouse fibroblast L(tk-) cells; type: functional, cell-based
Outline: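 Whole-cell patch clamp of mouse fibroblast L(tk⁻) cells stably expressing human α5β3γ2. Percentage maximum modulation of current relative to a submaximal (EC20) GABA response, taken from fitted concentration–response curves. Mean ± SEM of at least three individual curves.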

[7] = biological target: T4, Gamma-aminobutyric acid receptor subunit alpha-5 (Homo sapiens); assay: Selectivity for GABA-A receptor alpha-5 subunit over alpha1,2,3 (range 6-8)
[8] = biological target: T6, GABA-A receptor; alpha-5/beta-3/gamma-2 (Homo sapiens); assay: Percentage modulation of submaximal (EC20) response to GABA-A receptor alpha-5-beta-3-gamma-2 subunits expressed in Xenopus laevis oocytes; type: functional, cell-based; settings: Oocyte
[9] = biological target: T4, Gamma-aminobutyric acid receptor subunit alpha-5 (Homo sapiens); assay: Selectivity for GABA-A receptor alpha-5 subunit over alpha1,2,3 (range 16-38)
[10] = biological target: T4, Gamma-aminobutyric acid receptor subunit alpha-5 (Homo sapiens); assay: Selectivity for GABA-A receptor alpha-5 subunit over alpha1,2,3 (range 7-13)
[11] = biological target: T4, Gamma-aminobutyric acid receptor subunit alpha-5 (Homo sapiens); assay: Selectivity for GABA-A receptor alpha5 subunit over alpha1,2,3 (range 5-9)
[12] = biological target: T4, Gamma-aminobutyric acid receptor subunit alpha-5 (Homo sapiens); assay: Selectivity for GABA-A receptor alpha-5 subunit over alpha1,2,3 (range 5-15)
[13] = biological target: T4, Gamma-aminobutyric acid receptor subunit alpha-5 (Homo sapiens); assay: Selectivity for GABA-A receptor alpha-5 subunit over alpha1,2,3 (range 6-14)
[14] = biological target: T4, Gamma-aminobutyric acid receptor subunit alpha-5 (Homo sapiens); assay: Selectivity for GABA-A receptor alpha-5 subunit over alpha1,2,3 (range 5-11)
[15] = biological target: T4, Gamma-aminobutyric acid receptor subunit alpha-5 (Homo sapiens); assay: Selectivity for GABA-A receptor alpha-5 subunit over alpha1,2,3
[16] = biological target: T4, Gamma-aminobutyric acid receptor subunit alpha-5 (Homo sapiens); assay: Selectivity for GABA-A receptor alpha-5 subunit over alpha1,2,3 (range 14-35)
[17] = biological target: T4, Gamma-aminobutyric acid receptor subunit alpha-5 (Homo sapiens); assay: Selectivity for GABA-A receptor alpha-5 subunit over alpha1,2,3 (range 3-12)

| SMILES | pKi [1] | pKi [2] | pKi [3] | pKi [5] | Efficacy [6] [%] | Efficacy [8] [%] | also measured |
| --- | --- | --- | --- | --- | --- | --- | --- |
| COc1nc(CSc2ccc(-c3nccs3)c3c2C(=O)CC(C)C3)ns1 (stereo not given) | 8.49 | 7.40 | 7.47 | 7.46 | 57 | – | Selectivity [4]: 13 |
| CSc1ccc(-c2ccccn2)c2c1C(=O)CC(C)C2 (stereo not given) | 8.12 | 7.20 | 7.20 | 7.38 | – | -5 | Selectivity [7]: 8 |
| CC1CC(=O)c2c(SCc3ncn(C)n3)ccc(-c3nccs3)c2C1 (stereo not given) | 9.00 | 7.42 | 7.70 | 7.80 | 29 | – | Selectivity [9]: 38 |
| CCSc1ccc(-c2ccccn2)c2c1C(=O)CC(C)C2 (stereo not given) | 8.72 | 7.60 | 7.89 | 7.82 | – | 2 | Selectivity [10]: 13 |
| CCSc1ccc(-c2cnccn2)c2c1C(=O)CC(C)C2 (stereo not given) | 8.68 | 7.96 | 7.72 | 7.89 | – | 2 | Selectivity [11]: 9 |
| CCSc1ccc(-c2nccs2)c2c1C(=O)CC(C)C2 (stereo not given) | 9.00 | 8.27 | 7.82 | 7.92 | – | -8 | Selectivity [12]: 15 |
| CCSc1ccc(-c2ncco2)c2c1C(=O)CC(C)C2 (stereo not given) | 8.59 | 7.43 | 7.42 | 7.80 | – | 5 | Selectivity [13]: 14 |
| CC1CC(=O)c2c(Sc3cccs3)ccc(-c3ccccn3)c2C1 (stereo not given) | 9.30 | 8.64 | 8.27 | 8.35 | – | 50 | Selectivity [14]: 11 |
| CCSc1ccc(-c2cccc[n+]2[O-])c2c1C(=O)CC(C)C2 (stereo not given) | 7.60 | < 6.52 | 6.57 | 6.54 | 80 | – | Selectivity [15]: > 11 |
| CCSc1ccc(-c2ccccn2)c2c1C(=O)CCC2 | 6.99 | < 6.52 | < 6.52 | < 6.52 | – | – | Selectivity [15]: > 3 |
| CCc1c(C(=O)OC)ncc2[nH]c3cc(OC)c(OC)cc3c12 | – | – | – | – | -57 | -34 | – |
| CNC1=Nc2ccc(Cl)cc2C(c2ccccc2)=[N+]([O-])C1 | – | – | – | – | 99 | 134 | – |
| CC1CC(=O)c2c(SCc3cn[nH]n3)ccc(-c3nccs3)c2C1 (stereo not given) | 8.59 | 7.04 | 7.24 | 7.44 | 6 | – | Selectivity [16]: 35 |
| CSc1ccc(-c2ccccn2)c2c1C(=O)CC(C)(C)C2 | 7.72 | 6.64 | 7.22 | 7.23 | -32 | – | Selectivity [17]: 12 |
